How the values were obtained:
[1] = tested on: A375 cells with overexpression of BRAF V600E; test: A375 xenograft with doxycycline-induced BRAF V600E overexpression; format: in vivo, nude mice; details: vemurafenib 75mg/kg BID, PLX8394 50mg/kg BID
Outline: (§1)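 A375 cells carrying a retroviral tet-regulated BRAF V600E or NRAS Q61K construct (kept in 50 ug/ml hygromycin and 0.2 ug/ml puromycin). 5 million cells were injected s.c. into nude mice fed doxycycline food. At 100 mm3, mice stayed on doxycycline food and received vehicle, reference RAF inhibitor 75 mg/kg BID or test compound 50 mg/kg BID. Tumour size was tracked (n=5; mean±s.d.; two-tailed unpaired t-test).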

[2] = tested on: BRAF G466V PDX tumors; test: Colorectal cancer PDX model; format: in vivo, NSG mice; details: Cetuximab 50 mg/kg IP twice weekly, vemurafenib 75 mg/kg BID, PLX8394 50 mg/kg BID
[3] = tested on: A375 cells with NRAS Q61K expression; test: A375 xenograft with doxycycline-induced NRAS Q61K; format: in vivo, nude mice; details: vemurafenib 75mg/kg BID, PLX8394 50mg/kg BID
Outline: as §1

[4] = tested on: BRAF K601E CRC PDX tumors; test: Colorectal cancer PDX model; format: in vivo, NSG mice; details: vemurafenib 75mg/kg BID, PLX8394 50mg/kg BID
[5] = tested on: RAF-null MEFs expressing ARAF; test: ERK signaling in RAF-null MEFs expressing one RAF isoform; format: cell-based, Mouse; details: 1hr
Outline: (§2)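 RAF-less MEFs came from Araflox/lox;Braflox/lox;Craflox/lox;RERT ert/ert MEFs. Doxycycline-inducible wild-type ARAF, BRAF or CRAF was transduced retrovirally without 4-OHT and selected with puromycin/hygromycin. Cells were then infected with Adeno-Cre (MOI 100) and cultured in 1 uM 4-OHT plus 50 ng/ml doxycycline. GFP-positive cells were sorted after 2 weeks. Loss of endogenous RAF and induced expression were confirmed by genomic PCR and Western blot.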

[6] = tested on: RAF-null MEFs expressing CRAF; test: as above; format: cell-based, Mouse; details: 1hr
Outline: as §2

[7] = tested on: RAF-null MEFs expressing BRAF; test: as above; format: cell-based, Mouse; details: 1hr
Outline: as §2

[8] = tested on: first site of RAF dimers; details: cited from earlier work
[9] = tested on: second site of RAF dimers; details: read-out: IC50 of binding to the second site of RAF dimers; cited from earlier work
[10] = tested on: BRAF V600E monomer; details: cited from earlier work

Compound | response of ERK signaling and tumor growth, BRAF V600E amplified [1] | response of ERK signaling and tumor growth [2] | response of ERK signaling and tumor growth, mutant NRAS [3] | tumor growth response, single RAF inhibitor [4] | effect on ERK signaling, cells expressing only ARAF [5] | effect on ERK signaling, cells expressing only CRAF [6] | effect on ERK signaling, cells expressing only BRAF [7] | time the drug remains bound to the other site after washout ([8]; cells pretreated 1 hour, washed out) | IC50 ([8]; read-out: IC50 of binding to first site of RAF dimers) [µM] | IC50 [9] [µM] | off-rate from BRAF V600E monomers [10] [h] | IC50 ([10]; read-out: IC50 of binding to the BRAF V600E monomer) [µM]
CCCS(=O)(=O)Nc1ccc(F)c(C(=O)c2c[nH]c3ncc(-c4ccc(Cl)cc4)cc23)c1F [vemurafenib, reference compound] | resistance | insensitive | resistance | insensitive | activated ERK signaling | activated ERK signaling | activated ERK signaling | – | – | – | – | –
COC(=O)N[C@@H](C)CNc1nccc(-c2cn(C(C)C)nc2-c2cc(Cl)cc(NS(C)(=O)=O)c2F)n1 [encorafenib] | – | – | – | – | – | – | – | up to 24 hours | 0.014 | 0.287 | > 24 | 0.014
